Read-outs that look alike come from different tables or passages of the source. Values belong to the molecule of their own block, whether it stands above or below them.
How the values were obtained:
[1] = biological target: T1, FtsZ-FtsA co-filaments (Escherichia coli, UniProt P0A9A6+P0ABH0); test: FRAP on supported lipid membranes; conditions: mean±SD
T1 sequence (P0ABH0 1-420): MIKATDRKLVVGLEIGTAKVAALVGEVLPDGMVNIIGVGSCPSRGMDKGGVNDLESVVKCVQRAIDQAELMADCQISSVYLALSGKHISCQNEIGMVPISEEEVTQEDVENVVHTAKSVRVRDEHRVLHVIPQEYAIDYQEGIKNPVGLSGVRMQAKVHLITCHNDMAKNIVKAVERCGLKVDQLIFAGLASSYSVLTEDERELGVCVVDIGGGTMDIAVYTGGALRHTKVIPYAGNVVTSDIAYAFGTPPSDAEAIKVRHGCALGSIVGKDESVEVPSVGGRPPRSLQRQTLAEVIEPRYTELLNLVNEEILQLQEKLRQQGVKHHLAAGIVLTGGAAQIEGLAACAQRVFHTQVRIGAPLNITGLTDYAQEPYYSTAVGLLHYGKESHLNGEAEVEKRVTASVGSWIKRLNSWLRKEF
T1 sequence (P0A9A6 1-383 partner): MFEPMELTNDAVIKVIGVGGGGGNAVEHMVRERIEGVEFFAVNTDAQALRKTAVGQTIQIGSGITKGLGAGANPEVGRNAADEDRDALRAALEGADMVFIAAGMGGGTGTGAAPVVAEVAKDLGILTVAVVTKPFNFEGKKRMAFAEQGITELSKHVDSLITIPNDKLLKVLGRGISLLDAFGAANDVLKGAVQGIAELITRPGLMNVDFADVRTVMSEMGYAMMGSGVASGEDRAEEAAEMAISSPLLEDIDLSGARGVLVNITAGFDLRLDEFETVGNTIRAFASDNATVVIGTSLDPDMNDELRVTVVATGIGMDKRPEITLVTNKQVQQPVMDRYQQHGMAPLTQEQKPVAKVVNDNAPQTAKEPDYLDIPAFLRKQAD
Method in brief: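 Treadmilling patterns were formed on supported lipid membranes with 0.2 mol-% tris-Ni-NTA or 1 mol-% mono-Ni-NTA, using FtsA (0.45-0.6 μM) and FtsZ (1.5-1.8 μM) in 50 mM Tris-HCl pH 7.4, 150 mM KCl, 5 mM MgCl2 with 4 mM ATP/4 mM GTP. His-tagged FtsN cytoplasmic peptide went onto tris-Ni-NTA membranes. A ~15 μm x 15 μm area was bleached and imaged at 2 s/frame; a mono-exponential fit gave the half-time.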

[2] = biological target: T1, FtsZ-FtsA co-filaments; test: Single molecule diffusion and confinement time analysis on supported bilayers; conditions: Cy5-labelled single molecules in presence of Alexa488-FtsZ pattern, Gaussian fit
Method in brief: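 FtsA (0.45-0.6 μM) and FtsZ (1.5-1.8 μM) with 4 mM ATP/GTP formed steady-state patterns on supported membranes. Unlabelled His-tagged FtsN cytoplasmic peptide (1 μM) was added from solution with 10-20 pM Cy5-labelled peptide (wild-type or variant). TIRF tracking ran at 10 Hz. Diffusion-coefficient density distributions were fitted with a Gaussian (FtsZ, FtsA) or a double Gaussian (FtsN).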

[3] = Sedimentation velocity analytical ultracentrifugation; format: physicochemical, Escherichia coli
Method in brief: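 Full-length FtsN was loaded at 9-20 μM and read by Rayleigh interference and 280 nm absorbance. Alexa488-FtsA was loaded at 4 μM and read at 495 nm. c(s) distributions came from least-squares boundary modelling.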

[4] = biological target: FtsZ-FtsA co-filaments on supported lipid membranes (E. coli) (UniProt P0A9A6); test: single-molecule tracking by TIRF microscopy on supported lipid bilayers
[5] = biological target: FtsZ-FtsA co-filaments on supported lipid membranes (E. coli) (UniProt P0A9A6); test: TIRF microscopy of purified proteins on supported lipid bilayers
[6] = biological target: T2, FtsA (E. coli, UniProt P0ABH0 1-420); test: MST
T2 sequence: T1 sequence (P0ABH0 1-420)

[7] = biological target: T3, FtsA (Escherichia coli, UniProt P0ABH0); format: binding; conditions: MST
T3 sequence (P0ABH0 1-420): T1 sequence (P0ABH0 1-420)

[8] = biological target: T2, FtsA; test: MST; remark: listed apart in the source
[9] = biological target: T2, FtsA; test: TIRF microscopy of purified proteins on supported lipid bilayers
[10] = biological target: the molecule itself; test: single-molecule tracking by TIRF microscopy on supported lipid bilayers

- half-time of fluorescence recovery Ƭ0.5, + FtsA/Z ([1]; after FtsA and FtsZ added): 17.7 ± 0.2 s
- half-time of fluorescence recovery Ƭ0.5, alone ([1]; without FtsA and FtsZ): 12.8 ± 3.4 s
Molecule: CCCCCCCC/C=C\CCCCCCCC(=O)OC[C@H](COP(=O)(O)OCCNS(=O)(=O)c1ccc(-c2c3ccc(=[N+](CC)CC)cc-3oc3cc(N(CC)CC)ccc23)c(S(=O)(=O)[O-])c1)OC(=O)CCCCCCC/C=C\CCCCCCCC [rhodamine-PE, 1,2-dioleoyl-sn-glycero-3-phosphoethanolamine-N-(lissaminerhodamine B sulfonyl)]

- confinement time [4]: 0.41 s
- frequency of confinement events relative to FtsN (cyto-DDEE)His [4]: 3 fold
- colocalization efficiency with FtsZ (Pearson correlation coefficient) [5]: 0.62
Molecule: FtsN_(cyto)His, cytoplasmic peptide of FtsN

- diffusion coefficient (Dcoef) of single trajectories [2]: below 1x10^-4 μm^2/s
Molecule: FtsZ: E. coli tubulin-related GTPase FtsZ (UP P0A9A6), purified, fluorescently labelled

The next lines start with the molecule.

Molecule: FtsA: E. coli FtsA (UP P0ABH0), membrane anchor of FtsZ, purified
- diffusion coefficient (Dcoef) of single trajectories [2]: 0.0016 ± 0.0003 μm^2/s
- sedimentation coefficient, main peak ([3]; AlexaFluor488-FtsA in the absence of FtsN, n=2): ~ 2 S

B1: Full-length FtsN (His6) (natural protein)
chain: MAQRDYVRRSQPAPSRRKKSTSRKKQRNLPAVSPAMVAIAAAVLVTFIGGLYFITHHKKEESETLQSQKVTGNGLPPKPEERWRYIKELESRQPGVRAPTEPSAGGEVKTPEQLTPEQRQLLEQMQADMRQQPTQLVEVPWNEQTPEQRQQTLQRQRQAQQLAEQQRLAQQSRTTEQSWQQQTRTSQAAPVQAQPRQSKPASSQQPYQDLLQTPAHTTAQSKPQQAAPVARAADAPKPTAEKKDERRWMVQCGSFRGAEQAETVRAQLAFEGFDSKITTNNGWNRVVIGPVKGKENADSTLNRLKMAGHTNCIRLAAGG
- Kd [6]: 250 ± 51 nM
- interaction with FtsA at high salt ([7]; 300 mM KCl): significantly weaker
- interaction with FtsA in solution ([7]; Alexa647-FtsA titrated with peptide or protein, n=3): Binding was observed
- Kd [8]: 734 ± 23 nM
- sedimentation coefficient, second main peak ([3]; 16 μM in 3.72 mM DDM, Raleigh interference, n=3, compatible with dimers): 5.2 ± 0.1 S
- sedimentation coefficient, first main peak ([3]; 16 μM in 3.72 mM DDM, Raleigh interference, n=3, compatible with monomers): 4.1 ± 0.1 S

B2: FtsZ (natural protein)
chain: T1 sequence (P0A9A6 1-383 partner)
- binding result [9]: binds
- binding result [10]: binds
